# Measurements as given in ChEMBL document CHEMBL4616675, “Discovery of 6-Phenylhexanamide Derivatives as Potent Stereoselective Mitofusin Activators for the Treatment of Mitochondrial Diseases” (J Med Chem, 2020).
# How the values were obtained:
# [1] = Half life in mouse liver microsomes at 1 uM by LC-MS/MS analysis; format: ADME, Microsome; conditions: for t1/2: microsomes, 1 µM; for half-life at 1 µM: liver microsomes
# [2] = Half life in human liver microsomes at 1 uM by LC-MS/MS analysis; format: ADME, Microsome; conditions: for t1/2: microsomes, 1 µM; for half-life at 1 µM: liver microsomes
# [3] = Half life in CD1 mouse plasma at 10 mg/kg, iv by LC-MS/MS analysis; format: ADME, organism-based; conditions: for t1/2: mouse, in vivo; for half-life: CD1, mouse, plasma
# [4] = Volume of distribution in CD1 mouse at 10 mg/kg, iv by LC-MS/MS analysis; format: ADME, organism-based; conditions: in vivo
# Procedure, shortened: (§1)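 Male CD-1 mice, 7–9 weeks, 15 per compound; single tail-vein dose of 10 mg/kg from a 2 mg/ml solution in 10% DMSO/90% (30% HP-β-CD). Plasma and brain sampled at increasing times, assayed in duplicate by LC-MS/MS. Parameters from non-compartmental analysis; mean of at least 3 mice per condition.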
# [5] = AUC in CD1 mouse brain at 10 mg/kg, iv by LC-MS/MS analysis; format: ADME, organism-based; conditions: in vivo
# [6] = Cmax in CD1 mouse brain at 10 mg/kg, iv by LC-MS/MS analysis; format: ADME, organism-based; design: dose 10 mg/kg, route intravenous
# [7] = Half life in CD1 mouse brain at 10 mg/kg, iv by LC-MS/MS analysis; format: ADME, organism-based
# [8] = AUC in CD1 mouse plasma at 10 mg/kg, iv by LC-MS/MS analysis; format: ADME, organism-based; conditions: in vivo
# [9] = Drug level in CD1 mouse brain at 10 mg/kg, iv after 1 hr by LC-MS/MS analysis; format: ADME, organism-based; conditions: read-out: Drug uptake
# Procedure, shortened: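 Male CD-1 mice, 7–9 weeks old, given a single 10 mg/kg tail-vein dose. Compound formulated at 2 mg/ml in 10% DMSO/90% (30% HP-β-CD). Plasma and brain sampled at intervals after dosing and analysed in duplicate by LC-MS/MS. Parameters derived by non-compartmental analysis. Values are means of at least 3 mice per condition; 15 mice per compound.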
# [10] = Cmax in CD1 mouse plasma at 10 mg/kg, iv by LC-MS/MS analysis; format: ADME, organism-based; design: dose 10 mg/kg, route intravenous; conditions: in vivo
# [11] = Ratio of drug level in brain to plasma in CD1 mouse at 10 mg/kg, iv by LC-MS/MS analysis; format: ADME, organism-based; procedure, shortened: as §1
# [12] = Kinetic solubility in pH 7.4 aqueous solution incubated for 24 hrs by UV spectroscopy; format: physicochemical; conditions: read-out: Kinetic_solubility
# [13] = Stability in mouse plasma at 2 uM after 120 mins by LC-MS/MS analysis relative to control; format: ADME, cell-free; conditions: read-out: Stability
# Procedure, shortened: (§2)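 Compounds at 2 µM in clarified freeze-thawed plasma, sampled at 0, 10, 30, 60 and 120 min. Supernatants after protein precipitation analysed by LC-MS/MS; the 120 min value is reported. Run in duplicate.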
# [14] = Stability in human plasma at 2 uM after 120 mins by LC-MS/MS analysis relative to control; format: ADME, cell-free; conditions: read-out: Stability; procedure, shortened: as §2
t1/2 [1],t1/2 [2],Structure (SMILES),further results
> 145 min,> 145 min,O=C(CCCCCc1ccncn1)NC1CCC(O)CC1 (configuration not stated),–
91 min,> 145 min,O=C(NCCCc1nnc(C2CC2)n1-c1ccccc1)NC1CCOCC1,t1/2 [3]: 11.4 min
6 min,43 min,CC1CCCCC1NC(=O)NCCCc1nnc(-c2ccccc2)n1C (configuration not stated),–
28 min,8 min,CC1CCCCC1NC(=O)NCCc1nnc(-c2ccccc2)n1C (configuration not stated),–
> 145 min,> 145 min,O=C(CCCCCc1ccncc1)NC1CCC(O)CC1 (configuration not stated),–
137.5 min,> 145 min,O=C(NCCCCc1ccccc1)NC1CCNCC1,–
1.9 min,13.3 min,CC1CCCCC1NC(=O)NCCCCc1ccccc1 (configuration not stated),–
> 145 min,> 145 min,O=C(CCCCCc1ccccn1)NC1CCC(O)CC1 (configuration not stated),–
24.2 min,40.1 min,CC1CC(O)CCC1NC(=O)NCCCCc1ccccc1 (configuration not stated),Vd [4]: 2 L/kg; AUC [5]: 207 ng·h/g; Cmax [6]: 366 ng/g; half-life [7]: 97.2 min; AUC [8]: 2564 ng·h/mL; concentration at 1 h [9]: < 30 ng/g; Cmax [10]: 3647 ng/mL; half-life [3]: 38.4 min; BPR [11]: 0.081
> 145 min,> 145 min,O=C(CCCCOc1ccccc1)N[C@H]1CC[C@H](O)CC1,–
2 min,6 min,CC1CCCCC1NC(=O)NCCCc1nnc(C2CC2)n1-c1ccccc1 (configuration not stated),"solubility kinetic at 24 h [12]: > 200 µM; remaining at 2 h, 2 µM [13]: 100%; remaining at 2 h, 2 µM [14]: 95%; t1/2 [3]: 12.6 min"
> 145 min,> 145 min,O=C(COCCCc1ccccc1)N[C@H]1CC[C@H](O)CC1,–
1 min,5 min,CC1CCCCC1NC(=O)NCCCc1nnc(C2CC2)n1-c1ccc(F)cc1 (configuration not stated),–
9.9 min,53.6 min,O=C(CCCCCc1ccccc1)NC1CCOCC1,–
> 145 min,> 145 min,O=C(NCCCCc1ccccc1)NC1CCC(O)CC1 (configuration not stated),Vd [4]: 2 L/kg; AUC [5]: 829 ng·h/g; Cmax [6]: 1270 ng/g; half-life [7]: 104 min; AUC [8]: 4860 ng·h/mL; concentration at 1 h [9]: < 120 ng/g; Cmax [10]: 6100 ng/mL; half-life [3]: 69 min; BPR [11]: 0.171
> 145 min,> 145 min,CCn1c(CCCNC(=O)NC2CCOCC2)nnc1C1CC1,t1/2 [3]: 22.8 min
17 min,62 min,O=C(NCCCc1nnc(C2CC2)n1-c1ccc(F)cc1)NC1CCC(F)CC1 (configuration not stated),–
–,–,CC1CCCCC1NC(=O)NCCOc1nnc(C2CC2)n1-c1ccccc1 (configuration not stated),"solubility kinetic at 24 h [12]: 24 µM; remaining at 2 h, 2 µM [13]: 84%; half-life at 1 µM [1]: 3 min; remaining at 2 h, 2 µM [14]: 98%; half-life at 1 µM [2]: 8 min"
> 145 min,> 145 min,O=C(CCOCCc1ccccc1)N[C@H]1CC[C@H](O)CC1,–
125.3 min,> 145 min,O=C(CCCCCc1cccnc1)NC1CCC(O)CC1 (configuration not stated),–
111.9 min,23.7 min,NC1CCC(NC(=O)CCCCCc2ccccc2)CC1 (configuration not stated),–
1 min,3 min,CC1CCCCC1NC(=O)NCCSc1nnc(C2CC2)n1-c1ccccc1 (configuration not stated),"solubility kinetic at 24 h [12]: 67 µM; remaining at 2 h, 2 µM [13]: 94%; remaining at 2 h, 2 µM [14]: 95%"
–,–,O=C(CCCCCc1ccccc1)NC1CCC(F)(F)CC1,half-life at 1 µM [1]: 2.8 min; half-life at 1 µM [2]: 10.2 min
> 145 min,> 145 min,O=C(CCCOCc1ccccc1)N[C@H]1CC[C@H](O)CC1,–
1.4 min,7 min,CC1CCC(NC(=O)CCCCCc2ccccc2)CC1 (configuration not stated),–

Structure (SMILES),t1/2 [1],t1/2 [2],further results
O=C(N[C@H]1CC[C@H](O)CC1)OCCCCc1ccccc1,48.9 min,131.3 min,–
